Results taken from ChEMBL document CHEMBL3085690, “Naturally occurring antimicrobial peptide OH-CATH30 selectively regulates the innate immune response to protect against sepsis” (J Med Chem, 2013).
Active and inactive are the calls of the source. The rule behind the calls is not given here. Peptide text beside a SMILES is read from it.

Assays:
[1] = tested on: BMDM; assay: Induction of CCL4 mRNA up-regulation in mouse BMDM at 20 ug/ml after 3 hrs by qRT-PCR analysis; type: functional
Method in brief: (§1)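 Murine BMDMs stimulated with peptide, then target mRNA quantified by qRT-PCR. Expression normalized to GAPDH, with untreated cells set to 1.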

[2] = tested on: Mus musculus; assay: Stimulation of innate immune response in Kunming mouse assessed as protection against drug-resistant Escherichia coli-induced mortality by measuring survival rate at 10 mg/kg, ip administered 5 hrs before bacterial infection measured up to 7 days; type: functional; conditions: route intraperitoneal
Method in brief: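 Female Kunming mice (18−22 g) were dosed ip in sterile saline at 10 mg/kg, 5 h before ip challenge with clinical drug-resistant isolates: E. coli (n = 12), P. aeruginosa (n = 10) or S. aureus (n = 15). Survival was recorded for up to 7 days, with checks every 6 h and euthanasia by CO2 at the humane end point.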

[3] = tested on: BMDM; assay: Induction of CXCL11 mRNA up-regulation in mouse BMDM at 20 ug/ml after 3 hrs by qRT-PCR analysis; type: functional; method in brief: as §1
[4] = biological target: Transcription factor p65 (Mus musculus) (UniProt Q04207); assay: Activation of NFkappaB in mouse BMDM assessed as degradation of IkappaBalpha at 10 ug/ml after 15 to 30 mins by Western blotting
Transcription factor p65 (Mus musculus), sequence (Q04207 whole entry): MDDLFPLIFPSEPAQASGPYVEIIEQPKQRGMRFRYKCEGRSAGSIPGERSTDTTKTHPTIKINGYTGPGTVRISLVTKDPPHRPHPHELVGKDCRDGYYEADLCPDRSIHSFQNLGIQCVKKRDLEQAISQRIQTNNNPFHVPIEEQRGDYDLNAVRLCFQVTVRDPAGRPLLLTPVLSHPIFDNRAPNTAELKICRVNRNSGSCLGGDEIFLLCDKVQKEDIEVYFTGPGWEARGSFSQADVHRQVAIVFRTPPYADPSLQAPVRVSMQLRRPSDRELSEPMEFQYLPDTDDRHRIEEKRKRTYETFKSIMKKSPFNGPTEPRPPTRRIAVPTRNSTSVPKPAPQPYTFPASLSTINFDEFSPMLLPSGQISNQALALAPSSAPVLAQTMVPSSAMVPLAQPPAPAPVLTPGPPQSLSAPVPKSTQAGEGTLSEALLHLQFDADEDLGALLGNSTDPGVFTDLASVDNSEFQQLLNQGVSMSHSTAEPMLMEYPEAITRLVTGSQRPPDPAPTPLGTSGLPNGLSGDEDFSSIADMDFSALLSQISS
Method in brief: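 BMDMs (bone marrow cells grown in RPMI 1640 with 10% FCS and 20% L929-conditioned medium) stimulated, then lysates run on 10% SDS-PAGE and transferred to PVDF. Membranes blocked with 5% BSA and probed with phospho-ERK1/2 and total ERK1/2 antibodies, or with anti-IκBα. HRP anti-rabbit secondary, chemiluminescent detection.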

[5] = tested on: Mus musculus; assay: Stimulation of innate immune response in Kunming mouse infected with Escherichia coli ATCC 25922 assessed as reduction of bacterial burden in peritoneal lavage by measuring survival rate at 10 mg/kg, ip administered 5 hrs before bacterial infection measured up to 7 days; type: functional, organism-based; parameters: dose 10 mg/kg
Method in brief: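 Peptide at 10 mg/kg ip was given 5 h before ip challenge with E. coli 25922 (2.5 × 10^8 CFU), P. aeruginosa 27853 (8 × 10^7 CFU) or S. aureus 25923 (2 × 10^8 CFU) per mouse. Viable bacteria were counted in peritoneal lavage collected in 2 mL of cold saline (n = 7, 6 and 8 respectively; unpaired t test). Survival was recorded for up to 7 days.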

[6] = Cytotoxicity against mouse BMDM at 5 to 20 ug/ml by LDH release assay
[7] = tested on: Mus musculus; assay: Stimulation of innate immune response in Kunming mouse assessed as increase of CXCL1 level in peritoneal lavage at 10 mg/kg, ip after 5 hrs; type: functional, organism-based; parameters: dose 10 mg/kg
Method in brief: (§2)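 Female Kunming mice (18−22 g) received a single ip injection of peptide at 10 mg/kg in sterile saline. Peritoneal lavage was collected in 2 mL of cold sterile saline 5 h later, and cytokines and chemokines were measured by ELISA. Data are mean ± SD from four mice, compared by unpaired t test.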

[8] = tested on: Mus musculus; assay: Stimulation of innate immune response in neutropenic Kunming mouse infected with Pseudomonas aeruginosa ATCC 27853 assessed as increase of number of neutrophils and inflammatory monocytes in peritoneal lavage at 10 mg/kg, ip up to 24 hrs; type: functional, organism-based; parameters: dose 10 mg/kg
Method in brief: (§3)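 Mice were made neutropenic with ip cyclophosphamide, 150 mg/kg on day 0 and 100 mg/kg on day 3. They were then injected ip with peptide at 10 mg/kg. Peritoneal cells were collected up to 24 h afterwards and typed by flow cytometry after GR1/F4/80 staining.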

[9] = tested on: THP-1; assay: Increase of cytokine production in PMA-differentiated human THP1 cells by ELISA; type: functional, cell-based
[10] = tested on: Mus musculus; assay: Stimulation of innate immune response in Kunming mouse assessed as increase of CCL2 level in peritoneal lavage at 10 mg/kg, ip after 5 hrs; type: functional, organism-based; parameters: dose 10 mg/kg; method in brief: as §2
[11] = tested on: Mus musculus; assay: Stimulation of innate immune response in neutropenic Kunming mouse infected with Pseudomonas aeruginosa ATCC 27853 assessed as increase of resident monocytes/macrophagess in peritoneal lavage at 10 mg/kg, ip; type: functional, organism-based; parameters: dose 10 mg/kg; method in brief: as §3
[12] = tested on: BMDM; assay: Increase of IL-1beta protein level in mouse BMDM at 20 ug/ml after 18 hrs by ELISA; type: functional
Method in brief: (§4)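 Bone marrow-derived macrophages (RPMI 1640, 10% FCS, 20% L929-conditioned medium) stimulated with peptide for 18 h. Cytokines and chemokines in culture supernatant quantified by sandwich ELISA. Mean ± SD from three independent experiments, unpaired t test.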

[13] = Increase of CXCL2 production in mouse BMDM after 6 hrs by ELISA in presence of p38 MAPK inhibitor SB-202190; type: functional
[14] = tested on: RAW264.7; assay: Downregulation of TLR4/MD2 complex in plasma membrane in mouse RAW264.7 cells relative to LPS; type: functional
Method in brief: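 RAW 264.7 cells in DMEM with 10% FCS, exposed 30 min to peptide (20 μg/mL) or LPS (1 μg/mL). Washed in ice-cold PBS, stained with PE anti-mouse TLR4/MD2 (2 μg/mL) for 30 min on ice. Surface complex measured by flow cytometry.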

[15] = biological target: Transcription factor p65 (Mus musculus) (UniProt Q04207); assay: Activation of NFkappaB p65 in mouse BMDM assessed as phosphorylation at 10 ug/ml after 15 to 30 mins by Western blotting
Method in brief: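 BMDMs came from mouse bone marrow cultured in RPMI 1640 with 10% FCS and 20% L929-conditioned medium. After treatment, lysates were run on 10% SDS−PAGE, transferred to PVDF, blocked with 5% BSA, and probed for phospho-p65. Detection used an HRP anti-rabbit IgG secondary and chemiluminescence.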

[16] = Increase of CXCL2 production in mouse BMDM after 6 hrs by ELISA in presence of NFkappaB inhibitor Bay11-7082; type: functional
[17] = tested on: PBMC; assay: Increase of cytokine production in human PBMC by qRT-PCR analysis; type: functional, cell-based
[18] = Increase of CXCL1 protein level in mouse BMDM at 10 ug/ml after 18 hrs by ELISA; type: functional; method in brief: as §4
[19] = tested on: Mus musculus; assay: Stimulation of innate immune response in Kunming mouse assessed as protection against Escherichia coli ATCC 25922-induced mortality by measuring survival rate at 10 mg/kg, ip administered 24 hrs before bacterial infection measured up to 7 days; type: functional, organism-based; parameters: dose 10 mg/kg
Method in brief: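 Female Kunming mice were challenged ip with E. coli 25922 at 2.5 × 10^8 CFU/mouse (n = 10). Peptide at 10 mg/kg in sterile saline was given ip at −24 h or +3 h relative to inoculation. Mice were monitored every 6 h and mortality was recorded for up to 7 days, with humane end points. Survival curves were compared by log-rank test.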

[20] = tested on: Mus musculus; assay: Stimulation of innate immune response in Kunming mouse assessed as protection against CLP-induced mortality by measuring survival rate at 10 mg/kg, ip administered 2 hrs before bacterial infection measured up to 7 days; type: functional; conditions: route intraperitoneal
[21] = tested on: Mus musculus; assay: Stimulation of innate immune response in neutropenic Kunming mouse infected with Pseudomonas aeruginosa ATCC 27853 assessed as reduction of bacterial burden in peritoneal lavage at 10 mg/kg, ip relative to control; type: functional; parameters: scale not given: the % may be the effect or the level left; conditions: route intraperitoneal
Method in brief: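 Mice were made neutropenic with cyclophosphamide ip, 150 mg/kg on day 0 and 100 mg/kg on day 3. Peptide was given ip at 10 mg/kg 5 h before ip bacterial infection on day 5 (n = 10). Viable bacteria in the peritoneal cavity were counted 8 h after inoculation, and groups were compared by unpaired t test.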

For `CC[C@H](C)[C@H](NC(=O)[C@@H](NC(=O)[C@H](CCCNC(=N)N)NC(=O)[C@@H]1CCCN1C(=O)[C@H](CCCCN)NC(=O)[C@H](CCCCN)NC(=O)[C@H](Cc1ccccc1)NC(=O)[C@H](Cc1ccccc1)NC(=O)[C@H](CCCCN)NC(=O)[C@H](CCCCN)NC(=O)[C@H](C)NC(=O)[C@H](CCCNC(=N)N)NC(=O)[C@H](CCCCN)NC(=O)[C@H](CCCCN)NC(=O)[C@@H](NC(=O)[C@H](CO)NC(=O)[C@H](CC(N)=O)NC(=O)[C@H](CCCCN)NC(=O)[C@H](CC(C)C)NC(=O)[C@H](CCCCN)NC(=O)[C@H](CCCCN)NC(=O)[C@H](Cc1ccccc1)NC(=O)[C@H](Cc1ccccc1)NC(=O)[C@@H](N)CCCCN)C(C)C)C(C)C)C(=O)NCC(=O)N[C@H](C(=O)N[C@@H](CO)C(=O)N[C@H](C(=O)N1CCC[C@H]1C(=O)N[C@@H](Cc1ccccc1)C(=O)O)[C@@H](C)CC)C(C)C` (H-KFFKKLKNSVKKRAKKFFKKPRVIGVSIPF-OH), the Activity [1] was “Active”, the survival at 10 mg/kg [2] was 92.5% and the Activity [3] was “Active”. The Activity [4] was “inactive”, the Activity [5] was “Active” and the Activity [6] was “Non-toxic”. The Activity [7] was “Active”, the Activity [8] was “inactive” and the Activity [9] was “Active”. The Activity [10] was “Active”, the Activity [11] was “Active” and the Activity [12] was “inactive”. The Activity [13] was 464.9 pg/mL, the Activity [14] was 20% and the Activity [15] was “inactive”. The Activity [16] was 1000 pg/mL, the Activity [17] was “Active” and the Activity [18] was 269 pg/mL. The Activity [19] was “Active”, the survival at 10 mg/kg [20] was 40% and the Activity [21] was 40%.
